Read-outs that look alike come from different tables or passages of the source.
Format: in vivo, human
Settings: for CL/F, Maximum / CL/F, Mean / CL/F, Median / CL/F, Minimum / Vc/F, Maximum / Vc/F, Mean / Vc/F, Median / Vc/F, Minimum: Bayesian-estimated; for AUC / concentration at 24 h: human, plasma, oral; for concentration at 24 h: 24 h postdose on day 1
Procedure, shortened: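 Ensitrelvir was dosed once daily, 375 mg on day 1 then 125 mg on days 2–5, or 750/250 mg. A population PK model was fitted to 8034 plasma concentrations from 2060 healthy and SARS-CoV-2-infected participants: two-compartment, first-order absorption, with covariates tested on CL/F. Empirical Bayesian estimates from the final model were used to calculate individual exposures for SCORPIO-SR phase III participants.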

[1] = 125 mg group: 375 mg on day 1 and 125 mg on days 2–5
[2] = 125 mg group: 375 mg on day 1 and 125 mg on days 2–5, day 1
[3] = 125 mg group: 375 mg on day 1 and 125 mg on days 2–5, day 5
[4] = 250 mg group: 750 mg on day 1 and 250 mg on days 2–5
[5] = 250 mg group: 750 mg on day 1 and 250 mg on days 2–5, day 1
[6] = 250 mg group: 750 mg on day 1 and 250 mg on days 2–5, day 5

Cn1cnc(Cn2c(=O)[nH]/c(=N\c3cc4cn(C)nc4cc3Cl)n(Cc3cc(F)c(F)cc3F)c2=O)n1 [ensitrelvir]
Entire AUC, Maximum [1]: 4429 µg·h/mL | Entire AUC, Minimum [1]: 1404 µg·h/mL | Entire Cmax, Maximum [1]: 46800 ng/mL | Entire Cmax, Minimum [1]: 14300 ng/mL | CL/F, Maximum [1]: 0.400 L/h | CL/F, Mean [1]: 0.216 L/h | CL/F, Median [1]: 0.212 L/h | CL/F, Minimum [1]: 0.116 L/h | Vc/F, Maximum [1]: 34.4 L | Vc/F, Mean [1]: 15.1 L | Vc/F, Median [1]: 14.7 L | Vc/F, Minimum [1]: 7.66 L | AUC_d1, Maximum [2]: 784.7 µg·h/mL | AUC_d1, Minimum [2]: 127.0 µg·h/mL | Cmax_d1, Maximum [2]: 41000 ng/mL | Cmax_d1, Mean [2]: 23400 ng/mL | Cmax_d1, Median [2]: 22900 ng/mL | Cmax_d1, Minimum [2]: 10300 ng/mL | AUC_d5, Maximum [3]: 1156 µg·h/mL | AUC_d5, Minimum [3]: 224.5 µg·h/mL | Cmax_d5, Maximum [3]: 46800 ng/mL | Cmax_d5, Mean [3]: 26600 ng/mL | Cmax_d5, Median [3]: 26200 ng/mL | Cmax_d5, Minimum [3]: 14300 ng/mL | Entire AUC, Maximum [4]: 9652 µg·h/mL | Entire AUC, Minimum [4]: 3090 µg·h/mL | Entire Cmax, Maximum [4]: 104000 ng/mL | Entire Cmax, Minimum [4]: 31900 ng/mL | CL/F, Maximum [4]: 0.353 L/h | CL/F, Mean [4]: 0.201 L/h | CL/F, Median [4]: 0.198 L/h | CL/F, Minimum [4]: 0.0963 L/h | Vc/F, Maximum [4]: 28.1 L | Vc/F, Mean [4]: 14.5 L | Vc/F, Median [4]: 14.1 L | Vc/F, Minimum [4]: 7.31 L | AUC_d1, Maximum [5]: 1617 µg·h/mL | AUC_d1, Minimum [5]: 375.0 µg·h/mL | Cmax_d1, Maximum [5]: 86900 ng/mL | Cmax_d1, Mean [5]: 48900 ng/mL | Cmax_d1, Median [5]: 47700 ng/mL | Cmax_d1, Minimum [5]: 24900 ng/mL | AUC_d5, Maximum [6]: 2502 µg·h/mL | AUC_d5, Minimum [6]: 615.4 µg·h/mL | Cmax_d5, Maximum [6]: 104000 ng/mL | Cmax_d5, Mean [6]: 56400 ng/mL | Cmax_d5, Median [6]: 55100 ng/mL | Cmax_d5, Minimum [6]: 31900 ng/mL | AUC (AUC_d1, Mean, 125 mg group: 375 mg on day 1 and 125 mg on days 2–5, day 1): 438 µg·h/mL | AUC (AUC_d1, Mean, 250 mg group: 750 mg on day 1 and 250 mg on days 2–5, day 1): 910 µg·h/mL | AUC (AUC_d1, Median, 125 mg group: 375 mg on day 1 and 125 mg on days 2–5, day 1): 432 µg·h/mL | AUC (AUC_d1, Median, 250 mg group: 750 mg on day 1 and 250 mg on days 2–5, day 1): 887 µg·h/mL | AUC (AUC_d5, Mean, 125 mg group: 375 mg on day 1 and 125 mg on days 2–5, day 5): 578 µg·h/mL | AUC (AUC_d5, Mean, 250 mg group: 750 mg on day 1 and 250 mg on days 2–5, day 5): 1230 µg·h/mL | AUC (AUC_d5, Median, 125 mg group: 375 mg on day 1 and 125 mg on days 2–5, day 5): 568 µg·h/mL | AUC (AUC_d5, Median, 250 mg group: 750 mg on day 1 and 250 mg on days 2–5, day 5): 1200 µg·h/mL | concentration at 24 h (C24_d1, Maximum, 125 mg group: 375 mg on day 1 and 125 mg on days 2–5): 27600 ng/mL | concentration at 24 h (C24_d1, Maximum, 250 mg group: 750 mg on day 1 and 250 mg on days 2–5): 61000 ng/mL | concentration at 24 h (C24_d1, Mean, 125 mg group: 375 mg on day 1 and 125 mg on days 2–5): 16600 ng/mL | concentration at 24 h (C24_d1, Mean, 250 mg group: 750 mg on day 1 and 250 mg on days 2–5): 34800 ng/mL | concentration at 24 h (C24_d1, Median, 125 mg group: 375 mg on day 1 and 125 mg on days 2–5): 16500 ng/mL

— publication PMC11649739 (Clinical Pharmacokinetics, 2024)
